Laboratory results reported in ChEMBL document CHEMBL3351625, “Ethyl 2-(benzylidene)-7-methyl-3-oxo-2,3-dihydro-5H-thiazolo[3,2-a]pyrimidine-6-carboxylate analogues as a new scaffold for protein kinase casein kinase 2 inhibitor” (Bioorg Med Chem, 2014).

How the values were obtained:
[1] = biological target: 5'-AMP-activated protein kinase catalytic subunit alpha-1 (Homo sapiens) (UniProt Q13131); test: Inhibition of human AMPKalpha1 assessed as residual activity at 10 uM by KinaseProfiler assay
Chain of 5'-AMP-activated protein kinase catalytic subunit alpha-1 (Homo sapiens) (Q13131 whole entry, looked up): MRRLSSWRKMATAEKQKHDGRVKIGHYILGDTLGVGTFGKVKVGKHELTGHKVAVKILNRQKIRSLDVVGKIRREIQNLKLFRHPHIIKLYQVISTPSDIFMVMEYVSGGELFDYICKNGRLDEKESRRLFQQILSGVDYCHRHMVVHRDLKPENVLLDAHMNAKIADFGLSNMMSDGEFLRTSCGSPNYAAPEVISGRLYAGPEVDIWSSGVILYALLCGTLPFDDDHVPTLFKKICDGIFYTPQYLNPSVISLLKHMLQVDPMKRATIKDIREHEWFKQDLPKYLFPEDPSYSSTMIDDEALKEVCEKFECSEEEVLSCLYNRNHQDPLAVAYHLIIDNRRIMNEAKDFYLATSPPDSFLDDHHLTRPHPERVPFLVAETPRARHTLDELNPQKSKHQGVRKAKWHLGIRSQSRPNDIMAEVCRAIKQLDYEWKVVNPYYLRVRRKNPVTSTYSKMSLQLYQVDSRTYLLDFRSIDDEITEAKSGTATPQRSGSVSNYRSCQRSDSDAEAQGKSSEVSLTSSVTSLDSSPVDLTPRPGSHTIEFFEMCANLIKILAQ
Method in brief: (§1)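 Radioactive phosphorylation assays were run by an outsourced profiling service. Each of 31 human kinases was tested with inhibitor at 10 µM. Residual activity is expressed as a percentage of the mean activity in positive-control wells, which contained all reaction components except inhibitor plus DMSO as solvent control.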

[2] = biological target: 5'-AMP-activated protein kinase catalytic subunit alpha-2 (Homo sapiens) (UniProt P54646); test: Inhibition of human AMPKalpha2 assessed as residual activity at 10 uM by KinaseProfiler assay; method in brief: as §1
Chain of 5'-AMP-activated protein kinase catalytic subunit alpha-2 (Homo sapiens) (P54646 whole entry, looked up): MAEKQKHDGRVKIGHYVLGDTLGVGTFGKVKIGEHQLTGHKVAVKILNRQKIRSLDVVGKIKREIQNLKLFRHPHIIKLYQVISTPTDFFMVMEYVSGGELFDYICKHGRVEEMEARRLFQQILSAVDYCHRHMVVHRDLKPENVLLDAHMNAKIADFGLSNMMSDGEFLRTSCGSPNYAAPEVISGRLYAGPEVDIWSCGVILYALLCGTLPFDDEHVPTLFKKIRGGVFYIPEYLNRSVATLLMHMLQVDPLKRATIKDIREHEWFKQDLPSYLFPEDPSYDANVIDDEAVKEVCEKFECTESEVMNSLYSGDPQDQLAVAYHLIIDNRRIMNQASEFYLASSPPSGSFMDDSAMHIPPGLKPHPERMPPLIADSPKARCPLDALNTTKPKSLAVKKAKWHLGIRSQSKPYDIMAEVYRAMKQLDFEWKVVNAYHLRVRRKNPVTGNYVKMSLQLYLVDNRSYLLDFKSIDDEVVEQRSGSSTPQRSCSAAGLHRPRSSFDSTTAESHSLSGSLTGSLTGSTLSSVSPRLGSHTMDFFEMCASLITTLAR

[3] = species: Homo sapiens; test: Inhibition of human CK1 assessed as residual activity at 10 uM by KinaseProfiler assay; method in brief: as §1
[4] = biological target: Tyrosine-protein kinase Fgr (Homo sapiens) (UniProt P09769); test: Inhibition of human Fgr assessed as residual activity at 10 uM by KinaseProfiler assay; method in brief: as §1
Chain of Tyrosine-protein kinase Fgr (Homo sapiens) (P09769 2-529 limits assumed): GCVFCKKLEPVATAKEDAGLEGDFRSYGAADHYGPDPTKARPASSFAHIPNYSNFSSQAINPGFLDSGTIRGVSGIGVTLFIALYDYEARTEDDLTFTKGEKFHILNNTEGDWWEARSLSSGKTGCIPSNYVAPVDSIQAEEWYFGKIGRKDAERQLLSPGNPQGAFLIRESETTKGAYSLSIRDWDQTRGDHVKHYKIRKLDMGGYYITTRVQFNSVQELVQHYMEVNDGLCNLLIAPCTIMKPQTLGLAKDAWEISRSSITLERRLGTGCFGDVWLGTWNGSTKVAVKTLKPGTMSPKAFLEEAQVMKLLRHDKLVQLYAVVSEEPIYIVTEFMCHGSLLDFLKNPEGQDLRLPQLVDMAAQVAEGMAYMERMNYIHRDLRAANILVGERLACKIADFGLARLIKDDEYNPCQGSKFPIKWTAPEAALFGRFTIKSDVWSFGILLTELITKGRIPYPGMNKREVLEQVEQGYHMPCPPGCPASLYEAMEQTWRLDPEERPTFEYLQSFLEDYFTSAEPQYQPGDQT

[5] = biological target: Mitogen-activated protein kinase 8 (Homo sapiens) (UniProt P45983); test: Inhibition of human JNK1alpha1 assessed as residual activity at 10 uM by KinaseProfiler assay; method in brief: as §1
Chain of Mitogen-activated protein kinase 8 (Homo sapiens) (P45983 whole entry): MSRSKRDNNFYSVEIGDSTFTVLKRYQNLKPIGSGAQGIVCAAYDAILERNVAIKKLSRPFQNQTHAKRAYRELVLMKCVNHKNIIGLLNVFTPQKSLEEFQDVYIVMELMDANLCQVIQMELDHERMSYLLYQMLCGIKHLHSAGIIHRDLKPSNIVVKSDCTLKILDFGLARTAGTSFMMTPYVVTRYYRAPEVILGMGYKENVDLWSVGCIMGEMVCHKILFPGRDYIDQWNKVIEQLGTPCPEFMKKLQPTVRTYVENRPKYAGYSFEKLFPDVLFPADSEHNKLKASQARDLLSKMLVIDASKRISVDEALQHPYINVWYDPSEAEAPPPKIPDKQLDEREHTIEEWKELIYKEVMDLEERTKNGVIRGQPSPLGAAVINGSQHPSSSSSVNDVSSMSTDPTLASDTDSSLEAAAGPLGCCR

[6] = biological target: Tyrosine-protein kinase Lck (Homo sapiens) (UniProt P06239); test: Inhibition of human Lck assessed as residual activity at 10 uM by KinaseProfiler assay; method in brief: as §1
Chain of Tyrosine-protein kinase Lck (Homo sapiens) (P06239 2-509 limits assumed): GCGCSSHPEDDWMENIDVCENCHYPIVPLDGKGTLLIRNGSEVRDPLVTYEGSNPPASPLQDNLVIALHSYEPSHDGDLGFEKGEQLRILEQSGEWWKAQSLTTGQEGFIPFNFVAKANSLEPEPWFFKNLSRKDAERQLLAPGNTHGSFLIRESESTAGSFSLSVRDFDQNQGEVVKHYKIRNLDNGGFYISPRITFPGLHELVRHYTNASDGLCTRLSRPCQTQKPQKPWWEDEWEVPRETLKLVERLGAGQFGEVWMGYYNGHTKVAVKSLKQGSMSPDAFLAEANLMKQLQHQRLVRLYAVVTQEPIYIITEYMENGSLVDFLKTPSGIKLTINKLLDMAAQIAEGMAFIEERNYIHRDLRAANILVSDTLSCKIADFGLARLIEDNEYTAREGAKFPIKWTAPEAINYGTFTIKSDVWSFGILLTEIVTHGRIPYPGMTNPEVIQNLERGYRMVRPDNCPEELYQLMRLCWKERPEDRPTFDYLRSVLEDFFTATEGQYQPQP

[7] = biological target: MAP kinase-activated protein kinase 2 (Homo sapiens) (UniProt P49137); test: Inhibition of human MAPKAP-K2 assessed as residual activity at 10 uM by KinaseProfiler assay; method in brief: as §1
Chain of MAP kinase-activated protein kinase 2 (Homo sapiens) (P49137 whole entry, looked up): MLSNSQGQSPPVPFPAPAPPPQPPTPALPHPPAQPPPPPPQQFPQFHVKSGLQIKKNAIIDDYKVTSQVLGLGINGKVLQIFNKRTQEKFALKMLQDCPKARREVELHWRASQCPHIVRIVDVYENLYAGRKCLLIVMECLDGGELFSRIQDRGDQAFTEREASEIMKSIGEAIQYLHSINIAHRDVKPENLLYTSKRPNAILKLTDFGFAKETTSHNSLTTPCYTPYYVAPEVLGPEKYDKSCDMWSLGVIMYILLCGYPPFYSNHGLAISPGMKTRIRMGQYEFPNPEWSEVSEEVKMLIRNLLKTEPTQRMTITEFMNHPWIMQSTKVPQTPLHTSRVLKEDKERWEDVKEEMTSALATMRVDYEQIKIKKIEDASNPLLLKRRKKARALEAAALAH

[8] = biological target: MAP kinase-activated protein kinase 3 (Homo sapiens) (UniProt Q16644); test: Inhibition of human MAPKAP-K3 assessed as residual activity at 10 uM by KinaseProfiler assay; method in brief: as §1
Chain of MAP kinase-activated protein kinase 3 (Homo sapiens) (Q16644 whole entry, looked up): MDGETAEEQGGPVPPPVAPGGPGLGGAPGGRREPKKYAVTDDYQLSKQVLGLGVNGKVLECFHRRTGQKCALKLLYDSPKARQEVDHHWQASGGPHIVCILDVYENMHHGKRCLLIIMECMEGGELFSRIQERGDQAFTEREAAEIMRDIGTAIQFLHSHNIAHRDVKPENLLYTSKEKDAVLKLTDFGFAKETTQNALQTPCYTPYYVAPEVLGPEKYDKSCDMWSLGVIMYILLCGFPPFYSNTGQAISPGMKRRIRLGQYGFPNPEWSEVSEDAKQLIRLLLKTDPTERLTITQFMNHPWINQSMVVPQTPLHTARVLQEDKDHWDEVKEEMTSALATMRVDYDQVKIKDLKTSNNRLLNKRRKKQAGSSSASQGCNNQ

[9] = biological target: Ribosomal protein S6 kinase alpha-5 (Homo sapiens) (UniProt O75582); test: Inhibition of human MSK1 assessed as residual activity at 10 uM by KinaseProfiler assay; method in brief: as §1
Chain of Ribosomal protein S6 kinase alpha-5 (Homo sapiens) (O75582 whole entry, looked up): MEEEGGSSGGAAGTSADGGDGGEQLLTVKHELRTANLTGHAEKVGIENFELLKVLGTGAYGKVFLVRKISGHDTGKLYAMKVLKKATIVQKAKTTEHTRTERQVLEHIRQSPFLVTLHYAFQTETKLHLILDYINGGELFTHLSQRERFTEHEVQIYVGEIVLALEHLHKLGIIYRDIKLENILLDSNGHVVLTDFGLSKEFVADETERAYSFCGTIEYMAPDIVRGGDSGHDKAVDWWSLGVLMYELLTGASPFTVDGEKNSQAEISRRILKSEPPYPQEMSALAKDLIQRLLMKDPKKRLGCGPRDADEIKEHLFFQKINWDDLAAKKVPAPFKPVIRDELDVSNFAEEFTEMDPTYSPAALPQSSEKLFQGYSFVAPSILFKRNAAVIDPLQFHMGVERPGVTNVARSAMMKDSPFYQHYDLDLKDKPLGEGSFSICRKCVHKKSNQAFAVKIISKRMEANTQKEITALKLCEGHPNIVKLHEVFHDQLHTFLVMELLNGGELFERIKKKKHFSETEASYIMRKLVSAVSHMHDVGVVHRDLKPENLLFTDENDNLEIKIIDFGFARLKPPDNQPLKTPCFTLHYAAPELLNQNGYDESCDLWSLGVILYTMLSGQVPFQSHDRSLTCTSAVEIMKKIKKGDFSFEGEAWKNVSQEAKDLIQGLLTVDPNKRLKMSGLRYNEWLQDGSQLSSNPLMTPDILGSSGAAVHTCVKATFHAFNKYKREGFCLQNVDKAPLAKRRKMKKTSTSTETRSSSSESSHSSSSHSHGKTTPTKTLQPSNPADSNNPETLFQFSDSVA

[10] = biological target: T1, 3-phosphoinositide-dependent protein kinase 1 (Homo sapiens) (UniProt O15530); test: Inhibition of human PDK1 assessed as residual activity at 10 uM by KinaseProfiler assay; method in brief: as §1
T1 sequence (whole entry): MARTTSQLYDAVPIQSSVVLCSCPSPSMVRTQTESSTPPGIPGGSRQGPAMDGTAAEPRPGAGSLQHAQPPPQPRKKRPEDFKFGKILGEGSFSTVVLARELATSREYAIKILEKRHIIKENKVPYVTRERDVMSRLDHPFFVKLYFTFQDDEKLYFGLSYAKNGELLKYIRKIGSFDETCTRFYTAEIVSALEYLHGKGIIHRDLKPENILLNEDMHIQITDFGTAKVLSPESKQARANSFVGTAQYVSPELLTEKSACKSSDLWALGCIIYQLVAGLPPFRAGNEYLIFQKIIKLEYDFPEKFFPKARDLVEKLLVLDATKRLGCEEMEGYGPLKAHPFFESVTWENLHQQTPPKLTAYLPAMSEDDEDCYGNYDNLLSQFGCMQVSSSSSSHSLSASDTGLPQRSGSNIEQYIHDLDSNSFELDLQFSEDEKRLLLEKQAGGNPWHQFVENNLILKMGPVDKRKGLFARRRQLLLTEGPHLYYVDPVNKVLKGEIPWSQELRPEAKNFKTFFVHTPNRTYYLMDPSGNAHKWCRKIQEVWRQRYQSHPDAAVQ

[11] = species: Homo sapiens; test: Inhibition of human PKA assessed as residual activity at 10 uM by KinaseProfiler assay; method in brief: as §1
[12] = biological target: RAC-alpha serine/threonine-protein kinase (Homo sapiens) (UniProt P31749); test: Inhibition of human PKBalpha assessed as residual activity at 10 uM by KinaseProfiler assay; method in brief: as §1
Chain of RAC-alpha serine/threonine-protein kinase (Homo sapiens) (P31749 whole entry): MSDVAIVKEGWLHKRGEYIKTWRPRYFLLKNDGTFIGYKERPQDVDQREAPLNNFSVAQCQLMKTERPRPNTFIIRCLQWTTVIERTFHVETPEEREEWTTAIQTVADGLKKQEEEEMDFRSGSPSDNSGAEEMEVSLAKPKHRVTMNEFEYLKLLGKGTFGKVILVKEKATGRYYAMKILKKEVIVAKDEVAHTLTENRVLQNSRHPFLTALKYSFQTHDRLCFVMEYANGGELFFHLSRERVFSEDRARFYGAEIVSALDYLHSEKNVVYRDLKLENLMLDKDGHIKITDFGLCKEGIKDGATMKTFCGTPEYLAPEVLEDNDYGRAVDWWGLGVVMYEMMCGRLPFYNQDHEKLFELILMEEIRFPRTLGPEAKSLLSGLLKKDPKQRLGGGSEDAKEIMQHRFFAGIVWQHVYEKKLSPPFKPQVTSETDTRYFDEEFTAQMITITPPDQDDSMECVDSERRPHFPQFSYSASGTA

[13] = biological target: T2, MAP kinase-activated protein kinase 5 (Homo sapiens) (UniProt Q8IW41); test: Inhibition of human PRAK assessed as residual activity at 10 uM by KinaseProfiler assay; method in brief: as §1
T2 sequence (whole entry): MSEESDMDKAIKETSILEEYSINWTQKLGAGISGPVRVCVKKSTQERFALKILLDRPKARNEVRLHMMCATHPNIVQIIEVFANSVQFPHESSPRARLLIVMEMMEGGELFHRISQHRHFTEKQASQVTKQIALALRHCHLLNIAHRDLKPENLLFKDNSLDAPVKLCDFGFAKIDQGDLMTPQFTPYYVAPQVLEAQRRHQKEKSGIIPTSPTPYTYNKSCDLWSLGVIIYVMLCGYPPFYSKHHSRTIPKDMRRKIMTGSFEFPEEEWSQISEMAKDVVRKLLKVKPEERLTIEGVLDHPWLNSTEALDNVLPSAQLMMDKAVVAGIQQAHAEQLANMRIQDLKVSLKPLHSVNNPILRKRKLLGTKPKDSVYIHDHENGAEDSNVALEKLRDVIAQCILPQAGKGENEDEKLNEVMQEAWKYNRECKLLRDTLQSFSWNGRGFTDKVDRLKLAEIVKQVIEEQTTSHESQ

[14] = biological target: T3, Mitogen-activated protein kinase 13 (Homo sapiens) (UniProt O15264); test: Inhibition of human SAPK4 assessed as residual activity at 10 uM by KinaseProfiler assay; method in brief: as §1
T3 sequence (whole entry): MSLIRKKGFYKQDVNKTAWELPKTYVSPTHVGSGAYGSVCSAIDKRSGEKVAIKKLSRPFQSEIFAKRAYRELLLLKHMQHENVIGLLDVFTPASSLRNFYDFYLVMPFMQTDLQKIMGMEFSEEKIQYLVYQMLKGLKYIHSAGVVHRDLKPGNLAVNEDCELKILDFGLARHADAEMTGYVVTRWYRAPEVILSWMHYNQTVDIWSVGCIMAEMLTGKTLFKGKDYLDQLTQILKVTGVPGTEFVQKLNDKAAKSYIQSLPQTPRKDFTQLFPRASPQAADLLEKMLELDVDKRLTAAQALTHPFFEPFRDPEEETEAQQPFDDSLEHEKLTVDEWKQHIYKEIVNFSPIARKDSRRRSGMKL

[15] = biological target: T4, Serine/threonine-protein kinase Sgk1 (Homo sapiens) (UniProt O00141); test: Inhibition of human SGK assessed as residual activity at 10 uM by KinaseProfiler assay; method in brief: as §1
T4 sequence (whole entry): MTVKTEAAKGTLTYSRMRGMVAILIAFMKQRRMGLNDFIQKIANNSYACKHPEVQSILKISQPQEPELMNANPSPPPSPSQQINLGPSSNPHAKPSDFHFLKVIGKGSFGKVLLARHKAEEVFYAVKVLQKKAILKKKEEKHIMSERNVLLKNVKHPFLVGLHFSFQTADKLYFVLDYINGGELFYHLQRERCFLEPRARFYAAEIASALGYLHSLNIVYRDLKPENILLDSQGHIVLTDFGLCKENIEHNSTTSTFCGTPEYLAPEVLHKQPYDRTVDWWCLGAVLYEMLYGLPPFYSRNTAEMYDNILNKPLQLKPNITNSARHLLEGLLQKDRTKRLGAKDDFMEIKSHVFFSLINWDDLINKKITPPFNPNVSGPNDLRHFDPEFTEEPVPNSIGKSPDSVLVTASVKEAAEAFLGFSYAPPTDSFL

[16] = biological target: Tyrosine-protein kinase SYK (Homo sapiens) (UniProt P43405); test: Inhibition of human Syk assessed as residual activity at 10 uM by KinaseProfiler assay; method in brief: as §1

Compound	Activity [1] [%]	Activity [2] [%]	Activity [3] [%]	Activity [4] [%]	Activity [5] [%]	Activity [6] [%]	Activity [7] [%]	Activity [8] [%]	Activity [9] [%]	Activity [10] [%]	Activity [11] [%]	Activity [12] [%]	Activity [13] [%]	Activity [14] [%]	Activity [15] [%]	Activity [16] [%]
CCOC(=O)C1=C(C)N=c2s/c(=C\c3cc(O)c(O)c(O)c3)c(=O)n2C1c1ccc(Cl)cc1 (stereo not drawn)	64	48	77	75	92	61	86	122	124	69	92	50	28	76	61	28
Brc1c(Br)c(Br)c2[nH]nnc2c1Br	75	83	51	102	51	78	78	95	66	93	109	61	60	106	65	87
CCOC(=O)C1=C(C)N=c2s/c(=C\c3ccc(O)c(O)c3)c(=O)n2C1c1ccc(Cl)cc1 (stereo not drawn)	82	65	50	98	101	57	98	117	127	78	130	90	36	79	85	77
